The record followed here is ChEMBL document CHEMBL3526066, “In vitro metabolism of 17-(dimethylaminoethylamino)-17-demethoxygeldanamycin in human liver microsomes” (Drug Metab Dispos, 2011).

Data set [1] has as its system Liver microsome. Nature of the data set: Drug level in human liver microsomes treated with 1 uM 17-DMAG by liquid chromatography-tandem mass spectrometry in presence of 10 uM alpha-naphthoflavone CYP1A2 inhibitor. Format: ADME. The essentials: (§1)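 Pooled HLMs in 0.1 M phosphate buffer pH 7.4 with 1 mM β-NADPH, 3.3 mM MgCl2 and the selective inhibitor were preincubated 3 min at 37°C in a shaking water bath. 17-DMAG (1 µM final) was then added and incubated 20 min at 37°C, with parallel no-inhibitor controls. M1, M2, M3, M4 and M6 were quantified by LC-MS/MS MRM. Inhibition was taken as the ratio of metabolite formed with versus without inhibitor.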

The test system of data set [2] is Liver microsome. The data set is described as follows: Drug level in human liver microsomes treated with 1 uM 17-DMAG by liquid chromatography-tandem mass spectrometry in presence of 1 uM tranylcypromine CYP2A6 inhibitor. The class given is ADME. The essentials:
as §1

Data set [3] has as its target T1, Cytochrome P450 2C8 (Homo sapiens, UniProt P10632).
T1 sequence (P10632 whole entry): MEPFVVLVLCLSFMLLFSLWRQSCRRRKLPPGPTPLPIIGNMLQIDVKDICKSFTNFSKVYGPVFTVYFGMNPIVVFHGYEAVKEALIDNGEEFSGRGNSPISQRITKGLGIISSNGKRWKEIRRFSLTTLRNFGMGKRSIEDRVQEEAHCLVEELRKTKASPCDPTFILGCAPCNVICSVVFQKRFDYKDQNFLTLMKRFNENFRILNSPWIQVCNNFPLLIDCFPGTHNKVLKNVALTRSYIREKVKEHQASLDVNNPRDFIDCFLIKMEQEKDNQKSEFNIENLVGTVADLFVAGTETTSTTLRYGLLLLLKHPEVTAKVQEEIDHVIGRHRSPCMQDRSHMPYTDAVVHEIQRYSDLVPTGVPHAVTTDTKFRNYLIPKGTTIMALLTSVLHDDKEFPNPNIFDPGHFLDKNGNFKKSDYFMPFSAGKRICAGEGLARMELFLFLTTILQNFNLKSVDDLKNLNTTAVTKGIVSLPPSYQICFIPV
Nature of the data set: Drug level assessed as human recombinant CYP2C8-mediated oxidative metabolism treated with 1 uM 17-DMAG relative to CYP3A4. The class given is ADME. Conditions: recombinant enzyme. The essentials:
(§2)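 Recombinant human P450 (E. coli-expressed, coexpressed with cytochrome b5), 20 pmol per 200 µl incubation with 0.2 mg reduced β-NADPH and 3.3 mM MgCl2 in 0.1 M phosphate buffer pH 7.4. Preincubated at 37°C in a shaking water bath, then 1 µM 17-DMAG added. E. coli control microsomes lacking P450 cDNA served as negative control. Metabolite (M1–M4, M6) formation rates were read by LC-MS/MS MRM and expressed as percent of the CYP3A4 rate.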

In data set [4] the target is Cytochrome P450 2C19 (Homo sapiens, UniProt P33261). Nature of the data set: Drug level assessed as human recombinant CYP2C19-mediated oxidative metabolism treated with 1 uM 17-DMAG relative to CYP3A4. Format: ADME. Conditions: recombinant enzyme. An outline of the steps: as §2
The target of data set [5] is Cytochrome P450 3A4 (Homo sapiens, UniProt P08684). The data set is described as follows: Drug level assessed as human recombinant CYP3A4-mediated oxidative metabolism treated with 1 uM 17-DMAG after 30 mins by liquid chromatography-tandem mass spectrometry. Format: ADME. To be noted: recombinant enzyme, 0.5 h. An outline of the steps:
as §2

For data set [6], the system named is Liver microsome. The data set is described as follows: Drug level in human liver microsomes treated with 1 uM 17-DMAG by liquid chromatography-tandem mass spectrometry in presence of 10 uM ticlopidine CYP2B6 inhibitor. Format: ADME. An outline of the steps:
as §1

Data set [7] concerns the target T2, Cytochrome P450 1A2 (Homo sapiens, UniProt P05177).
T2 sequence (P05177 whole entry): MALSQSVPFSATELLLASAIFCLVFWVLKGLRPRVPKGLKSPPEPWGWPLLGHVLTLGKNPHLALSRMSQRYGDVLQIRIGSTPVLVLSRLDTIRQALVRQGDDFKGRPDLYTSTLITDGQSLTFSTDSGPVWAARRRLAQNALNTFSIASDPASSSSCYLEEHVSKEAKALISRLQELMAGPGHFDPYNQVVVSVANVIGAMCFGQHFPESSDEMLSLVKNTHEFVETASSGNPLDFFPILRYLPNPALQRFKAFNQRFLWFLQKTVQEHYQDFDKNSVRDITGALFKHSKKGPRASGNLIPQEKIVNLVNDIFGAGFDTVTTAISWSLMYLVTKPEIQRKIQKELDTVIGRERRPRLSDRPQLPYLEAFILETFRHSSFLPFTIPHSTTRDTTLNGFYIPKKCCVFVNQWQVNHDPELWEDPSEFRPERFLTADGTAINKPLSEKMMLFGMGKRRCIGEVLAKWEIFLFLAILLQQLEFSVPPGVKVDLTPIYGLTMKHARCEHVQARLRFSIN
The data set is described as follows: Drug level assessed as human recombinant CYP1A2-mediated oxidative metabolism treated with 1 uM 17-DMAG relative to CYP3A4. Format: ADME. Conditions: recombinant enzyme. The essentials: as §2

Data set [8] addresses Cytochrome P450 2D6 (Homo sapiens, UniProt P10635). Nature of the data set: Drug level assessed as human recombinant CYP2D6-mediated oxidative metabolism treated with 1 uM 17-DMAG relative to CYP3A4. The class given is ADME. Conditions: recombinant enzyme. An outline of the steps:
as §2

The target in data set [9] is T3, Cytochrome P450 2A6 (Homo sapiens, UniProt P11509).
T3 sequence (P11509 whole entry): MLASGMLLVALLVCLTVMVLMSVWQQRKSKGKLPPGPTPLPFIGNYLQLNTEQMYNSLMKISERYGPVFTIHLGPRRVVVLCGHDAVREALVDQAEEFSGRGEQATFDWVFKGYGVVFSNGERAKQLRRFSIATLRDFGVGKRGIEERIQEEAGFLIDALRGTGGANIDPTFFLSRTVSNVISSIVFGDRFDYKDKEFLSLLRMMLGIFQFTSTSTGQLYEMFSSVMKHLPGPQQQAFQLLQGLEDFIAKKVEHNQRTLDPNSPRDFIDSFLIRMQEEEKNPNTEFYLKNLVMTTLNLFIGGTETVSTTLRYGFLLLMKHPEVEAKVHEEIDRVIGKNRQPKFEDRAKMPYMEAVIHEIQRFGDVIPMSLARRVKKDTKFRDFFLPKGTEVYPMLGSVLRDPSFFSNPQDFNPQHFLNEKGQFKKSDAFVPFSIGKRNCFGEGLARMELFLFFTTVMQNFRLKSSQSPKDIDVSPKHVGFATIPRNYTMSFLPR
The data set is described as follows: Drug level assessed as human recombinant CYP2A6-mediated oxidative metabolism treated with 1 uM 17-DMAG relative to CYP3A4. Format: ADME. Conditions: recombinant enzyme. The essentials:
as §2

Data set [10] has as its system Liver microsome. The data set is described as follows: Retention time in human liver microsomes treated with 10 uM […] after 2 hrs by liquid chromatography-tandem mass spectrometry. The class given is ADME. The essentials:
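17-DMAG (10 µM initial) was incubated with HLMs (1 mg/ml) in 0.1 M phosphate buffer with 3.3 mM MgCl2 and 1 mM β-NADPH at 37°C for 2 h alongside negative controls, then quenched with ice-cold acetonitrile. Samples were run on a C18 column with a 0.1% formic acid/ammonium formate–acetonitrile gradient (10–90% B in 10 min) using MS full scan, MRM, EPI and MS3 scans.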

Data set [11] has as its system Liver microsome. The data set is described as follows: Drug level in human liver microsomes treated with 1 uM 17-DMAG by liquid chromatography-tandem mass spectrometry in presence of 1 uM quinidine CYP2D6 inhibitor. The class given is ADME. The essentials:
as §1

Data set [12] concerns Liver microsome. The data set is described as follows: Drug level in human liver microsomes treated with 1 uM 17-DMAG by liquid chromatography-tandem mass spectrometry in presence of 1 uM quercetin CYP2C8 inhibitor. Format: ADME. The essentials:
as §1

The test system of data set [13] is Liver microsome. Nature of the data set: Drug level in human liver microsomes treated with 1 uM 17-DMAG by liquid chromatography-tandem mass spectrometry in presence of 10 uM diethyldithiocarbamate CYP2E1 inhibitor. Format: ADME. The essentials: as §1
Data set [14] has as its system Liver microsome. Nature of the data set: Drug level in human liver microsomes treated with 1 uM 17-DMAGby liquid chromatography-tandem mass spectrometry in presence of 1 uM sulfaphenazole CYP2C9 inhibitor. The class given is ADME. The essentials: as §1
Data set [15] is described as follows: Drug metabolism in human liver microsomes assessed as stability during first 5 mins relative to control in presence of reduced GSH by liquid chromatography-tandem mass spectrometry. The class given is ADME. To be noted: read-out: Stability. An outline of the steps:
(§3)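 Substrate (5 µM final) was incubated at 37°C with HLMs (1 mg/ml; boiled HLMs as negative control) in 0.1 M phosphate buffer with 3.3 mM MgCl2 and 1 mM β-NADPH, with or without 5 mM reduced GSH. Aliquots were taken at 1, 5, 10, 15, 30, 45, 60 and 120 min and quenched with ice-cold acetonitrile containing internal standard. Samples were analysed by LC-MS/MS, with values given as percent of the analyte/internal-standard peak area ratio at 1 min.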

Data set [16] can be described thus: Drug metabolism in human liver microsomes assessed as stability after 5 mins relative to control in presence of reduced GSH by liquid chromatography-tandem mass spectrometry. The class given is ADME. An outline of the steps:
as §3

Data set [17] is described as follows: Drug metabolism in human liver microsomes assessed as stability after 2 hrs relative to control by liquid chromatography-tandem mass spectrometry. Format: ADME. Conditions: read-out: Stability. The essentials:
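Pooled human liver microsomes (1 mg/ml) were incubated at 37°C with substrate (5 µM final), 1 mM β-NADPH and 3.3 mM MgCl2 in 0.1 M phosphate buffer, with or without 5 mM reduced GSH. Aliquots were taken from 1 to 120 min and quenched in ice-cold acetonitrile containing internal standard. LC-MS/MS peak-area ratios to internal standard were normalised to the 1-min sample.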

Data set [18] in a line: Drug metabolism in human liver microsomes assessed as stability after 120 mins relative to control in presence of reduced GSH by liquid chromatography-tandem mass spectrometry. The class given is ADME. Conditions: read-out: Stability. The essentials: as §3
The subject of data set [19] is Liver microsome. Nature of the data set: Drug metabolism in human liver microsomes assessed as 17-(allylamino)-17-demethoxygeldanamycin hydroquinone formation after 1 hr relative to control by liquid chromatography-tandem mass spectrometry. The class given is ADME. An outline of the steps:
as §3

Data set [20] is described as follows: Terminal half life in human. The class given is ADME, organism-based. Conditions: in vivo, read-out: beta t1/2 (converted).
The subject of data set [21] is Liver microsome. The data set is described as follows: Drug metabolism in human liver microsomes assessed as stability after 45 mins relative to control by liquid chromatography-tandem mass spectrometry. Format: ADME. Conditions: 0.75 h. The essentials: as §3
Data set [22] deals with Liver microsome. Nature of the data set: Drug metabolism in human liver microsomes assessed as 17-aminogeldanamycin formation at 37 degC in presence of reduced GSH by liquid chromatography-tandem mass spectrometry. To be noted: read-out: Km(app). The class given is ADME.

Sequence of Cytochrome P450 2C19 (P33261 whole entry): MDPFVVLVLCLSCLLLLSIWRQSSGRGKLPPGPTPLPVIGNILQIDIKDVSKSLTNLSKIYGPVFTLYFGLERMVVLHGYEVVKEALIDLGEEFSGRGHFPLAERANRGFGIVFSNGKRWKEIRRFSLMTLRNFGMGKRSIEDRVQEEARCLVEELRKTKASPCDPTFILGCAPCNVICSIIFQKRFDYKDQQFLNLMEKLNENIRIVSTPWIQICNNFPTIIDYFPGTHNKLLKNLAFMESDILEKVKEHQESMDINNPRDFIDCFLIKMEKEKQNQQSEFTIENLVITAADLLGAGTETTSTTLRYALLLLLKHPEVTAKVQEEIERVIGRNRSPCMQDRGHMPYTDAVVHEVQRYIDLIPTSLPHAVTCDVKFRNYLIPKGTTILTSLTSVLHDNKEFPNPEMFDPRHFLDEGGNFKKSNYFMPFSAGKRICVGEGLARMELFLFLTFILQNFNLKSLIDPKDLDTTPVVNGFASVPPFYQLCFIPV
Sequence of Cytochrome P450 2D6 (P10635 whole entry): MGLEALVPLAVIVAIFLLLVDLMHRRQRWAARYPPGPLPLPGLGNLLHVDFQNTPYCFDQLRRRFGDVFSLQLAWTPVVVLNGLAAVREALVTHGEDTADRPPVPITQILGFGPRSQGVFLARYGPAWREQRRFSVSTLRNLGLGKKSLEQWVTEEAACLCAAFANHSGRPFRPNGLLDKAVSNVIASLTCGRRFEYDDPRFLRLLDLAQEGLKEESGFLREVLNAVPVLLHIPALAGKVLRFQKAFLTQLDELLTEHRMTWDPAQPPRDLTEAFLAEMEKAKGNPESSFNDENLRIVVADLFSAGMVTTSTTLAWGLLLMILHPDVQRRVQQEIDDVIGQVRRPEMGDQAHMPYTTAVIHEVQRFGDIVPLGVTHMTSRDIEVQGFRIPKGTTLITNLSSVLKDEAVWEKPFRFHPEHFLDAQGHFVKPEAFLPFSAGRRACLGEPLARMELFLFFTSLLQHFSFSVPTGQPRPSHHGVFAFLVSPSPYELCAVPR
Sequence of Cytochrome P450 3A4 (P08684 whole entry): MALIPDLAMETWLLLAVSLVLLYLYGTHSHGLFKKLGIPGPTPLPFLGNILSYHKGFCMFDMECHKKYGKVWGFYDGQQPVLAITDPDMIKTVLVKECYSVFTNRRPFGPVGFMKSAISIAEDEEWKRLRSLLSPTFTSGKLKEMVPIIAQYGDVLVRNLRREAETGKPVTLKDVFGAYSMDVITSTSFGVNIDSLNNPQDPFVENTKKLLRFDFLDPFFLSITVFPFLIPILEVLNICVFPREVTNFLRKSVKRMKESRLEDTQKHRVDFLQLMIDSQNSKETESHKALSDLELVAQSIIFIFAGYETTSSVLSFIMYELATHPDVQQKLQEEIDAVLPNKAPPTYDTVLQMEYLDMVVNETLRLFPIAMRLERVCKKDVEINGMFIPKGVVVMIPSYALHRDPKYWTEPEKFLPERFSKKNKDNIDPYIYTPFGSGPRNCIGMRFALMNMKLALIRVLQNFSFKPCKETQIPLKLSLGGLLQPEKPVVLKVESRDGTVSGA

In the case of `CO[C@H]1/C=C\C=C(/C)C(=O)NC2=CC(=O)C(NC(O)CN(C)C)=C(C[C@@H](CO)C[C@H](OC)[C@H](O)[C@@H](CO)/C=C(\C)[C@@H]1OC(N)=O)C2=O` (some centres not stated), the Drug metabolism entry in [1], in data set [2], in data set [3], in data set [4], in data set [5] and in [6] was “metabolite_detected” in each case. Moreover, the Drug metabolism result in data set [7], in data set [8], in data set [9], in data set [11], in [12] and in data set [13] was “metabolite_detected” in each case. The Drug metabolism result in data set [14] is recorded as “metabolite_detected”. The compound further displayed a Retention_time in [10] of 6.8 min.

Regarding `COC1=C2C[C@@H](C)C[C@H](OC)[C@H](O)[C@@H](C)/C=C(\C)[C@H](OC(N)=O)[C@@H](OC)/C=C\C=C(/C)C(=O)NC(=CC1=O)C2=O` [GELDANAMYCIN], the remaining at 5 min in data set [15] and in data set [16] was 75.3% in each case. Further, the figures for the remaining at 2 h in [17] and in data set [18] were 73% and 46.6%, respectively.

In the case of `C=CCNc1c(O)cc2c(O)c1C[C@@H](C)C[C@H](OC)[C@H](O)[C@@H](C)/C=C(\C)[C@H](OC(N)=O)[C@@H](OC)/C=C\C=C(/C)C(=O)N2` [RETASPIMYCIN], the Drug metabolism result in data set [19] is given as “metabolite_not_detected”.

Consider `C=CCNC1=C2C[C@@H](C)C[C@H](OC)[C@H](O)[C@@H](C)/C=C(\C)[C@H](OC(N)=O)[C@@H](OC)/C=C\C=C(/C)C(=O)NC(=CC1=O)C2=O` [TANESPIMYCIN], for which, in data set [20], the half-life was 4 h. The Stability result in data set [21] is “Unstable”. Also, the Km in data set [22] was determined as 29.1 µM.
